In ChEMBL document CHEMBL4376814, “Novel cyclin-dependent kinase 9 (CDK9) inhibitor with suppression of cancer stemness activity against non-small-cell lung cancer” (Eur J Med Chem, 2019):
Calls of active or inactive are those of the source. The rule behind the calls is not given here.

Columns and labels:
[1] = target: Serine/threonine-protein kinase 35 (Homo sapiens) (UniProt Q8TDR2); assay: Inhibition of full length recombinant human CLIK1 at 1 uM using RSRSRSRSRSRSRSR as substrate measured after 40 mins in presence of [gamma33P]ATP by scintillation counting method relative to control
[2] = target: Receptor-type tyrosine-protein kinase FLT3 (Homo sapiens) (UniProt P36888); assay: Inhibition of recombinant human Flt3 (564 to end residues) at 1 uM using EAIYAAPFAKKK as substrate measured after 40 mins in presence of [gamma33P]ATP by scintillation counting method relative to control
[3] = target: Tyrosine-protein kinase Lyn (Homo sapiens) (UniProt P07948); assay: Inhibition of recombinant full-length human LYN at 1 uM using poly(Glu, Tyr) 4:1 as substrate measured after 40 mins in presence of [gamma33P]ATP by scintillation counting method relative to control
Homo sapiens = species: Homo sapiens; assay: Inhibition of recombinant full-length human AURKA I31F mutant at 1 uM using LRRASLG as substrate measured after 40 mins in presence of [gamma33P]ATP by scintillation counting method relative to control
[4] = target: CDK12/Cyclin K (Homo sapiens) (UniProt O75909+Q9NYV4); assay: Inhibition of human full length recombinant CDK12/cyclinK at 1 uM using RSRSRSRSRSRSRSR as substrate incubated for 120 mins in presence of [gamma-33P]ATP at by radiometric assay relative to control; format: protein-complex assay
Mus musculus = species: Mus musculus; assay: Inhibition of recombinant full-length mouse LYN N425D mutant at 1 uM using poly(Glu, Tyr) 4:1 as substrate measured after 40 mins in presence of [gamma33P]ATP by scintillation counting method relative to control
NCI-H1299 = assay: Induction of apoptosis in human H1299 cells assessed as increase in Bim level at 0.25 to 1 uM after 24 hrs by Western blot analysis; format: functional, cell-based
In short: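 A549 or H1299 cells exposed to the indicated concentrations for 24 h. Protein extracts then immunoblotted for apoptosis-pathway proteins (Bcl2, Bim, cleaved caspase 3).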

[5] = target: DNA-dependent protein kinase catalytic subunit (Homo sapiens) (UniProt P78527); assay: Inhibition of recombinant full-length human DNA-PK at 1 uM using GST-cMyc-p53 as substrate measured after 40 mins by fluorescence assay relative to control
[6] = target: Ephrin type-A receptor 7 (Homo sapiens) (UniProt Q15375); assay: Inhibition of recombinant human EphA7 (613 to 909 residues) at 1 uM using KTFCGTPEYLAPEVRREPRILSEEEQEMFRDFDYIADWC as substrate measured after 40 mins in presence of [gamma33P]ATP by scintillation counting method relative to control
[7] = target: Calcium/calmodulin-dependent protein kinase type II subunit alpha (Homo sapiens) (UniProt Q9UQM7); assay: Inhibition of full-length recombinant human CaMK2 alpha at 1 uM using KKLNRTLSFAEPG as substrate measured after 40 mins in presence of [gamma33P]ATP by scintillation counting method relative to control
In short: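 Percent inhibition of kinase activity at a single compound concentration, measured by the outsourced Eurofins KinaseProfiler panel. Values are the mean of two independent experiments.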

[8] = target: Mitogen-activated protein kinase 1 (Homo sapiens) (UniProt P28482); assay: Inhibition of recombinant full-length human MAPK1 at 1 uM using MBP as substrate measured after 40 mins in presence of [gamma33P]ATP by scintillation counting method relative to control
[9] = target: Mitogen-activated protein kinase kinase kinase 20 (Homo sapiens) (UniProt Q9NYL2); assay: Inhibition of recombinant full-length human ZAK at 1 uM using MBP as substrate measured after 40 mins in presence of [gamma33P]ATP by scintillation counting method relative to control
[10] = target: Serine/threonine-protein kinase 32A (Homo sapiens) (UniProt Q8WU08); assay: Inhibition of recombinant full-length human STK32A at 1 uM using casein as substrate measured after 120 mins in presence of [gamma33P]ATP by scintillation counting method relative to control
[11] = target: Cyclin-dependent kinase 9 (Homo sapiens) (UniProt P50750); conditions: A549, 0.25 to 1 uM
[12] = target: ALK tyrosine kinase receptor (Homo sapiens) (UniProt Q9UM73); assay: Inhibition of recombinant human ALK (1058 to end residues) at 1 uM using KKKSPGEYVNIEF as substrate measured after 40 mins in presence of [gamma33P]ATP by scintillation counting method relative to control
[13] = target: Serine/threonine-protein kinase B-raf (Homo sapiens) (UniProt P15056); assay: Inhibition of recombinant human BRAF (416 to end residues) at 1 uM using myelin basic protein as substrate measured after 40 mins in presence of [gamma33P]ATP by scintillation counting method relative to control
[14] = target: Protein kinase C theta type (Homo sapiens) (UniProt Q04759); assay: Inhibition of recombinant full-length human PKCtheta at 1 uM using histone H1as substrate measured after 40 mins in presence of [gamma33P]ATP by scintillation counting method relative to control
[15] = target: Serine/threonine-protein kinase pim-2 (Homo sapiens) (UniProt Q9P1W9); assay: Inhibition of recombinant human Pim-2 (2 to end residues) at 1 uM using RSRHSSYPAGT as substrate measured after 40 mins in presence of [gamma33P]ATP by scintillation counting method relative to control
[16] = Intrinsic clearance in CD-1 mouse liver microsomes at 2 uM in presence of NADPH measured up to 1 hr by HPLC analysis; format: ADME, Microsome
[17] = target: cGMP-dependent protein kinase 1 (Homo sapiens) (UniProt Q13976); assay: Inhibition of recombinant full-length human PKG1alpha at 1 uM using RRRLSFAEPG as substrate measured after 40 mins in presence of [gamma33P]ATP by scintillation counting method relative to control
[18] = system: Receptor tyrosine-protein kinase erbB-2 (Homo sapiens), P04626 [G778D]; assay: Inhibition of recombinant human ErbB2 (676 to end residues) G778D mutant at 1 uM using poly(Glu, Tyr) 4:1 as substrate measured after 40 mins in presence of [gamma33P]ATP by scintillation counting method relative to control
SiHa = assay: Antiproliferative activity against human SiHa cells assessed as inhibition of cell viability at 500 nM after 72 hrs by CCK-8 assay relative to control; format: functional
In short: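 Single-concentration viability screen using CCK-8. Cells were seeded at 3000/well and treated for 72 h. A450 read after 1-4 h with reagent. Percent inhibition calculated against untreated control and blank wells as (Ac−As)/(Ac−Ab)×100%.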

[19] = target: Tyrosine-protein kinase ZAP-70 (Homo sapiens) (UniProt P43403); assay: Inhibition of recombinant full-length human ZAP-70 at 1 uM using poly(Glu, Tyr) 4:1 as substrate measured after 40 mins in presence of [gamma33P]ATP by scintillation counting method relative to control

CDK12/Cyclin K (Homo sapiens), sequence (O75909 whole entry, looked up): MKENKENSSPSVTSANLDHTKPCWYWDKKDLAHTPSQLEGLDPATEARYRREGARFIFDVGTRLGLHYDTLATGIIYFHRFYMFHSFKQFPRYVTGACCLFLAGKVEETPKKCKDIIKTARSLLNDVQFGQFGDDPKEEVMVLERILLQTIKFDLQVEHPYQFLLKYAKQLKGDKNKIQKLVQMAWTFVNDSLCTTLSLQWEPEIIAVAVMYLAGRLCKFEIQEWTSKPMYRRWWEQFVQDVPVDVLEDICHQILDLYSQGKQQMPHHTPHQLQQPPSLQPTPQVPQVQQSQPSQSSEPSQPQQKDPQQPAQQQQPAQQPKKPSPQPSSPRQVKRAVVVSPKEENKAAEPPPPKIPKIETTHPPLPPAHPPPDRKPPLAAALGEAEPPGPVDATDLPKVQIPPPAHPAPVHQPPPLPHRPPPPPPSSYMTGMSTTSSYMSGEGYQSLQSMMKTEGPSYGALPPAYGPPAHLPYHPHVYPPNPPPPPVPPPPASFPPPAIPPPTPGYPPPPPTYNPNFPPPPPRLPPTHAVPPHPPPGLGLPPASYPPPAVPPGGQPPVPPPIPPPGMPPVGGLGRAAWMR
CDK12/Cyclin K (Homo sapiens), sequence (Q9NYV4 whole entry, looked up): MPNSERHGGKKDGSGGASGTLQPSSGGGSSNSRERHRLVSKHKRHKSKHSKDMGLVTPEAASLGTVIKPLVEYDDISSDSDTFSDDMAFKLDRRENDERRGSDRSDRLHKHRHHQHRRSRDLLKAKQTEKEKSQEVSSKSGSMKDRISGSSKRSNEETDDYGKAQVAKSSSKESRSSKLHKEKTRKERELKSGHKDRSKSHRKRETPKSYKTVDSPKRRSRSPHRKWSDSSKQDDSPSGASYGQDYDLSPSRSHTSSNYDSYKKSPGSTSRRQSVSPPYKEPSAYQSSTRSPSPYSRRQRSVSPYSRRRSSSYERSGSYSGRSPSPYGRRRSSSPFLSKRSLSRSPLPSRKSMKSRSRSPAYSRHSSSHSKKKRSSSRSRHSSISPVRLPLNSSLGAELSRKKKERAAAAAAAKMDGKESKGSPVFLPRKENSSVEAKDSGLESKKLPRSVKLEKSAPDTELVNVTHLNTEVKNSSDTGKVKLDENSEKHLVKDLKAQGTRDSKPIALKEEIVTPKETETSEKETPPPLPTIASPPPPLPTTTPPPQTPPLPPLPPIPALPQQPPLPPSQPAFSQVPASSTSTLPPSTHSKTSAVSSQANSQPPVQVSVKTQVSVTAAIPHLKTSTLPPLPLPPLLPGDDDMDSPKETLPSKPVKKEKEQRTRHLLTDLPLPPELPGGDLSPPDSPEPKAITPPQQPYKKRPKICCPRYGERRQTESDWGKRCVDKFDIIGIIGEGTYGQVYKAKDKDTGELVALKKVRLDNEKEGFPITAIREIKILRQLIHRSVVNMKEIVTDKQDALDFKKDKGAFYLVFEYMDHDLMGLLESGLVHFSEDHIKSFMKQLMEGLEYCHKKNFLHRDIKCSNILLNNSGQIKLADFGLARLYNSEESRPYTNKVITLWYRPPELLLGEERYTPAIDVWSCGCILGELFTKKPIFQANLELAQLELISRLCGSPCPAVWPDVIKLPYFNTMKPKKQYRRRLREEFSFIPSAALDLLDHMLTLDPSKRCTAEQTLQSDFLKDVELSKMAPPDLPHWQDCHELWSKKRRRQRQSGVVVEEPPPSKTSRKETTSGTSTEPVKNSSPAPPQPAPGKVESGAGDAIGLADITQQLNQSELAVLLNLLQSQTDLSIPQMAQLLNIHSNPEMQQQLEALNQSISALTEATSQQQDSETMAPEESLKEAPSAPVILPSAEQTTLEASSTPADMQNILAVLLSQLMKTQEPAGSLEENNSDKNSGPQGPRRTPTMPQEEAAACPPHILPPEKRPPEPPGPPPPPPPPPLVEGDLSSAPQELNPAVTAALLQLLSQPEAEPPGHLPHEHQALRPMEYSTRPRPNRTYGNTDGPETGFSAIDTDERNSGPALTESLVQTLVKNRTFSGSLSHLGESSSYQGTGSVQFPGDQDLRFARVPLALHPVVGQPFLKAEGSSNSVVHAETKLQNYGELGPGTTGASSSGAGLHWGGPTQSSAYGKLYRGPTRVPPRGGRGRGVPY
Receptor-type tyrosine-protein kinase FLT3 (Homo sapiens), sequence (P36888 whole entry): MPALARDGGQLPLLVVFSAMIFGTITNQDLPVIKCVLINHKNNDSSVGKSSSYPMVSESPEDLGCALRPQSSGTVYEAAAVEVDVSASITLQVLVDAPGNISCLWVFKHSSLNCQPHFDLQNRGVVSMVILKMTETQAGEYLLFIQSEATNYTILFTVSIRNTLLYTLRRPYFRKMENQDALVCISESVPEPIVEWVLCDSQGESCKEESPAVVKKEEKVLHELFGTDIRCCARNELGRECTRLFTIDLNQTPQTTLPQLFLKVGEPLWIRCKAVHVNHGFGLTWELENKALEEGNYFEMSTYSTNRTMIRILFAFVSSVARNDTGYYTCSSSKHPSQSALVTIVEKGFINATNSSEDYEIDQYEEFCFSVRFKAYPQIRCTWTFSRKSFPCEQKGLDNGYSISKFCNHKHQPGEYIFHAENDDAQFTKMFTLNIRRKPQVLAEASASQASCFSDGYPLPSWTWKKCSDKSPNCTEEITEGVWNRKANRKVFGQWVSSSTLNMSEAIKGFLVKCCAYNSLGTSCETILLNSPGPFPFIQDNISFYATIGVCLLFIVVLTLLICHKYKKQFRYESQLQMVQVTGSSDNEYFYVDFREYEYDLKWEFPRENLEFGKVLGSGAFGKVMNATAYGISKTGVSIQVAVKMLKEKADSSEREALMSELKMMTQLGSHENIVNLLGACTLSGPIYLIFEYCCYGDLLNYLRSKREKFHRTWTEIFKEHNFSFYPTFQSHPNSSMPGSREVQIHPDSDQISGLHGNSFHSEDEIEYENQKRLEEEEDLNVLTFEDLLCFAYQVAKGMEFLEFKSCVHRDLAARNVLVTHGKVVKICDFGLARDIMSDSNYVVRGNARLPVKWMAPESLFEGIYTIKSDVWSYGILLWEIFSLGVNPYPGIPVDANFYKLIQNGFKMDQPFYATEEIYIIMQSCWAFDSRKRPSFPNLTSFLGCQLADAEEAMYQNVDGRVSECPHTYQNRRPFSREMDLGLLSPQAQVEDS
ALK tyrosine kinase receptor (Homo sapiens), sequence (Q9UM73 19-1620 limits assumed): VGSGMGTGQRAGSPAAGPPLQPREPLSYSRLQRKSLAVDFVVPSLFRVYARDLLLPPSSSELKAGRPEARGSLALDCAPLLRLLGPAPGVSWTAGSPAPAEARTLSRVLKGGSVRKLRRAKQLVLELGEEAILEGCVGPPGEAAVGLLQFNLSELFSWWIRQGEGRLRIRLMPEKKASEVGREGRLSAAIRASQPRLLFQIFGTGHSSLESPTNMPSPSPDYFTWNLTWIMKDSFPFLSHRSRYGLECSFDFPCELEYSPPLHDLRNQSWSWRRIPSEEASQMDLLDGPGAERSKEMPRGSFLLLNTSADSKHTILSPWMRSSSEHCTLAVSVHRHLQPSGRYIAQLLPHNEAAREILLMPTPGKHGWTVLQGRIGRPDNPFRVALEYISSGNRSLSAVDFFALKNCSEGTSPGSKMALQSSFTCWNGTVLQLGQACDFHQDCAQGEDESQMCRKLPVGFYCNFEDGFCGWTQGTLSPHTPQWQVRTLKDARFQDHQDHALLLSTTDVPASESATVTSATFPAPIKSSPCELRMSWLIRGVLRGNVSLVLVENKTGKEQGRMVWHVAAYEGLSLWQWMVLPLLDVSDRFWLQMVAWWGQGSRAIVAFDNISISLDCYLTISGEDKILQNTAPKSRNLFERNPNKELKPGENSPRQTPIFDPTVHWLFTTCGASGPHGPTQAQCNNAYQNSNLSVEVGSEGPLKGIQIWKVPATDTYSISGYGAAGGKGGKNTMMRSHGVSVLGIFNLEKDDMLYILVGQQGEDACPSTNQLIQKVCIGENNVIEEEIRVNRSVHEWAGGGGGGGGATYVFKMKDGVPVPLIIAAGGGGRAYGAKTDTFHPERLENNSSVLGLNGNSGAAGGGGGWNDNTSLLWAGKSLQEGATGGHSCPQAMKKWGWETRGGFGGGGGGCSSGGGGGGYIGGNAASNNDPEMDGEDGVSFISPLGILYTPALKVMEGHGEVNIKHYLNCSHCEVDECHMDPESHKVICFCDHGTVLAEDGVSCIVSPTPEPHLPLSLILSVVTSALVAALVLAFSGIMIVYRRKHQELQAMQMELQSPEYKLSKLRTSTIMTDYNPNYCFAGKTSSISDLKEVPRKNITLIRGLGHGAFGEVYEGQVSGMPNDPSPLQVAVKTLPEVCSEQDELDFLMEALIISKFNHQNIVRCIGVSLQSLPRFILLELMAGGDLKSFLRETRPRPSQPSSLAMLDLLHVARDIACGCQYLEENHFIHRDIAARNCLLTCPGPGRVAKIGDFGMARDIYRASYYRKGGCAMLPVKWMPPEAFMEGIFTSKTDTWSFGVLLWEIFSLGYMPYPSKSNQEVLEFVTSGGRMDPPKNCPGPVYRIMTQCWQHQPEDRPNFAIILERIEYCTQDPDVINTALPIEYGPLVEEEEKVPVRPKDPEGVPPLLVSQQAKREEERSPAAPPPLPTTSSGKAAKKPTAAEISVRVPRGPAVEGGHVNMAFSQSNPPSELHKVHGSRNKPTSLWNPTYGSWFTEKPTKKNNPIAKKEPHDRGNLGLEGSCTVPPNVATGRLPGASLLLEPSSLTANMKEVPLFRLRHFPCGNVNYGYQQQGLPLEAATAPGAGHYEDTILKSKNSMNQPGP
Serine/threonine-protein kinase 32A (Homo sapiens), sequence (Q8WU08 whole entry): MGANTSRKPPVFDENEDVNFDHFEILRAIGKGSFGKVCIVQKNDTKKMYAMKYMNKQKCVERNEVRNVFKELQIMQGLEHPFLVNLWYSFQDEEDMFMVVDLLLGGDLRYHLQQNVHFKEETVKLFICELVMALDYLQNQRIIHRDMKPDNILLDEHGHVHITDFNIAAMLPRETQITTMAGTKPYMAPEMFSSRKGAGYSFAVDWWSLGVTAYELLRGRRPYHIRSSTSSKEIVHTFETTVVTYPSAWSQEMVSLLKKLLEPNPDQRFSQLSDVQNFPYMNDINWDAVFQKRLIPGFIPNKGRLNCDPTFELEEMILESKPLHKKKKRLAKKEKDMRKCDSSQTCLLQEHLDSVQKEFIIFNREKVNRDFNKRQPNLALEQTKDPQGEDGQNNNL

**Q.** What does the source list for `CN(C)C(=O)c1cc2cnc(Nc3ccc(NC(=O)CCCCCCCN=C=S)cc3)nc2n1C1CCCC1`?
**A.** inhibition [1]: 14%; inhibition [2]: 66%; inhibition [3]: 25%; inhibition (Homo sapiens): 95%; inhibition [4]: 45%; inhibition (Mus musculus): 36%; Activity (NCI-H1299): Active; inhibition [5]: 9%; inhibition [6]: 6%; inhibition [7]: 61%; inhibition [8]: 3%; inhibition [9]: 86%; inhibition [10]: 33%; inhibition [11]: Active; inhibition [12]: -3%; inhibition [13]: 34%; inhibition [14]: 47%; inhibition [15]: -1%; CLH [16]: 100 µL/min/mg; inhibition [17]: -3%; inhibition [18]: -1%; inhibition at 0.5 µM (SiHa): 11%; inhibition [19]: 13%
